# Measurements collected from several papers.
# Lines come from different studies, so protocols differ.
# Target: Serine/threonine-protein kinase PAK 6 (PAK6, Homo sapiens, UniProt Q9NQU5)
Structure (SMILES),read-out,action,method,tested at,endpoint,value
CCS(=O)(=O)c1cc2cc(C[C@@](O)(CC(C)(C)c3ccc(F)cc3C(N)=O)C(F)(F)F)[nH]c2cn1,cell-free assay,,competition with immobilised ligand,1 µM,remaining binding,77%
O=C1NC(=O)c2cc(Nc3ccc(F)cc3)c(Nc3ccc(F)cc3)cc21,cell-free assay,,,0.5 µM,remaining signal,106%
CO[C@H]1CC[C@H](CNc2ccc(S(=O)(=O)NC(=O)c3ccc(N4CCN(CC5=C(c6ccc(Cl)cc6)CC(C)(C)CC5)CC4)cc3Oc3cnc4[nH]ccc4c3)cc2[N+](=O)[O-])CC1,cell-free assay,,competition with immobilised ligand,1 µM,remaining binding,75%
COc1cc(Nc2cnc(C#N)c(O[C@H](C)CN(C)C)n2)ncc1-c1cnn(C)c1,enzyme activity,inhibitor,radiometric,1 µM,remaining activity,77%
Oc1cccc(-c2nc(N3CCOCC3)c3oc4ncccc4c3n2)c1,enzyme activity,inhibitor,,10 µM,remaining activity,108%
CC(C)(C)C(=O)c1sc(NC2CCCCC2)nc1N,enzyme activity,inhibitor,,10 µM,remaining activity,98%
COc1cc2ncnc(Nc3ccc(Oc4ccccc4)cc3C)c2cc1OC,enzyme activity,inhibitor,,1 µM,inhibition,3%
Cc1ccc(C(=O)Nc2ccc(CN3CCN(C)CC3)c(C(F)(F)F)c2)cc1C#Cc1cnc2cccnn12,enzyme activity,inhibitor,,23.5 nM,remaining activity,84%
CN(C)c1nccc(-c2cnn3ncccc23)n1,binding,,,1 µM,remaining binding,100%
COc1cc(/C=C/C(=O)CC(=O)/C=C/c2ccc(O)c(OC)c2)ccc1O,enzyme activity,inhibitor,,1 µM,activity vs control,82%
CC(C)(O)[C@H]1CC[C@H](Nc2ccc3ncc(-c4cccc(C(F)(F)F)c4)n3n2)CC1,enzyme activity,inhibitor,,1 µM,remaining activity,101%
Cc1cnc(NC2CCOCC2)nc1-n1cnc(C(=O)NC(CN)c2cc(F)cc(Cl)c2)c1 (centres unmarked),enzyme activity,inhibitor,radiometric,1 µM,remaining activity,70%
O=C(NCCCC1CCCCC1)c1ccc(CNC(=O)c2cnn(-c3ccccc3)c2C(F)(F)F)cc1,cell-free assay,,competition with immobilised ligand,0.1 µM,remaining binding,100%
CCCOc1ccc(OC)c(F)c1C(=O)c1ccc(C(=O)N[C@@H]2CNC[C@H]2NC(=O)c2ccc3[nH]ncc3c2)cc1,enzyme activity,inhibitor,,10 µM,remaining activity,68%
O=C1CCc2cc(Nc3cc(OC4CCOCC4)c([N+](=O)[O-])cc3Cl)ccc2N1,cell-free assay,,competition with immobilised ligand,1 µM,remaining binding,86%
Cc1ccc(NC(=O)c2ccc(CN3CCN(C)CC3)cc2)cc1Nc1nc(-c2cccnc2)cs1,cell-free assay,,,0.5 µM,remaining signal,101%
CSc1cccnc1N1CCN(Cc2nc3ccccc3[nH]2)CC1,cell-free assay,,competition with immobilised ligand,1 µM,remaining binding,100%
O=C(Nc1cnn(-c2csc(C(=O)NC3COC3)c2)c1)Nc1c(F)cccc1Cl,enzyme activity,inhibitor,,5 µM,remaining activity,92.9%
O=C(NCc1ncc(C(F)(F)F)cc1Cl)c1ccc2c(c1)C1(CCS(=O)(=O)CC1)[C@H](C1CC1)N2S(=O)(=O)c1ccc(F)cc1,cell-free assay,,competition with immobilised ligand,1 µM,remaining binding,100%
CNC(=O)c1cc(Oc2ccc(NC(=O)Nc3ccc(Cl)c(C(F)(F)F)c3)cc2)ccn1,enzyme activity,inhibitor,,10 µM,inhibition,-29%
